This is an account of results in ChEMBL document CHEMBL1122070, “Potential antitrypanosomal agents. 1,N2-Disubstituted 2-amino-5-hydroxy-4-methylnaphtho[1,2-d]thiazolium salts and related compounds” (1982).

Calls of active or inactive are those of the source. The rule behind the calls is not given here.

The test system of assay [1] is Trypanosoma brucei. In words: Minimum concentration producing complete lysis of all trypanosomes within 30 min at 37 degrees C in vitro. The assay is classed as functional. The essentials: (§1)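 T. brucei EATRO 110 bloodstream forms from infected rat or mouse blood, 1.5-2 × 10^7/mL in 1:1 phosphate-buffered saline-glucose and MEM, held on ice and used within 8 h. At 37 °C, turbidity was followed at 750 nm. Compound was added at 5–1000 μM final, with Me2SO ≤1% v/v. Phase microscopy scored lysis at 5, 10 and 30 min. MLC is the lowest concentration lysing all within 30 min. Near-MLC concentrations were repeated on 2–3 harvests.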

Assay [2] relates to Mus musculus. In words: Maximum tolerated (nonfatal) intraperitoneal dose tested in mice infected with Trypanosoma brucei.
Assay [3] deals with Trypanosoma brucei. In words: Minimum concentration producing complete lysis of all trypanosomes within 30 min at 37 degrees C in vitro in the presence of bovine serum albumin. It counts as functional, organism-based. The essentials: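 Trypanolysis of T. brucei EATRO 110 bloodstream forms (1.5-2 × 10^7/mL, 1:1 phosphate-buffered saline-glucose/MEM) with 0.3% bovine serum albumin added to the suspending medium, 37 °C. Compound was added at 5–1000 μM final with Me2SO ≤1% v/v. Turbidity was read at 750 nm and lysis checked microscopically at 5, 10 and 30 min. MLC is the lowest concentration giving complete lysis within 30 min.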

The subject of assay [4] is Mus musculus. In words: Maximum tolerated (nonfatal) intraperitoneal dose tested in mice infected with Trypanosoma brucei. It counts as functional. The essentials:
(§2)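 Female Swiss-Webster mice (20-25 g) infected ip with 5×10^4 T. brucei EATRO 110 in freshly drawn infected mouse blood diluted with minimum essential medium. Groups of five mice received compound ip 4-6 h post-infection, as a milled suspension in saline with 0.25% methylcellulose or as a saline solution. A dose was scored toxic if mean survival was <90% of untreated controls or deaths occurred within 72 h; the compound was then retested at a lower dose.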

In assay [5] the test system is Mus musculus. In words: Maximum tolerated (nonfatal) intraperitoneal dose tested in mice infected with Trypanosoma brucei. The assay is classed as functional. The essentials:
as §2

The subject of assay [6] is Trypanosoma brucei. In words: Minimum concentration producing complete lysis of all trypanosomes within 30 min at 37 degrees C in vitro; IA is Inactive at 5 uM. The assay is classed as functional, organism-based. The essentials:
as §1

In the assay on Trypanosoma brucei [1], `Cc1c(O)c2ccccc2c2c1sc(NC1CCCCC1)[n+]2CCO.[Cl-]` yielded a Min lytic concentration of 20 µM. Besides, the Max dose in the assay on Mus musculus [2] worked out at 400 mg/kg.
In the case of `Cc1c(O)c2ccccc2c2c1sc(NCCCN1CCN(C)CC1)[n+]2C.Cl.[Cl-]`, in the assay on Trypanosoma brucei [1], the Min lytic concentration is 100 µM. In the assay on Mus musculus [2], this molecule returned a Max dose of 100 mg/kg. Besides, in the assay with Trypanosoma brucei [3], the Concentration amounted to 100 µM.
As to `C=CCNc1nc2c(s1)c(C)c(O)c1ccccc12.Cl`, the Min lytic concentration in the assay on Trypanosoma brucei [1] worked out at 20 µM. In addition, in the assay on Mus musculus [2], the Max dose is 200 mg/kg.
For the molecule `CNc1nc2c(s1)c(C)c(O)c1ccccc12.Cl`, in the assay with Trypanosoma brucei [1], the Min lytic concentration amounted to 30 µM. In the assay on Mus musculus [4], this molecule came in with a Max dose of 100 mg/kg.
As to `CCCCNc1sc2c(C)c(O)c3ccccc3c2[n+]1CCCC.[Cl-]`, the Min lytic concentration in the assay with Trypanosoma brucei [1] is 10 µM. In the assay on Mus musculus [2], this molecule displayed a Max dose of 400 mg/kg. The Concentration with Trypanosoma brucei [3] came out at 100 µM.
In the assay with Trypanosoma brucei [1], `Cc1c(O)c2ccccc2c2c1sc1[n+]2CCCN1.[Cl-]` registered a Min lytic concentration above 100 µM. Also, the Max dose with Mus musculus [2] was 200 mg/kg.
In turn, `Cc1c(O)c2ccccc2c2c1sc(NCCCN(CCO)CCO)[n+]2C.[Cl-]` gave a Min lytic concentration in the assay on Trypanosoma brucei [1] of 100 µM. Further, in the assay on Mus musculus [2], the Max dose is 50 mg/kg. In addition, in the assay with Trypanosoma brucei [3], the Concentration was determined as 200 µM.
`Cc1c(O)c2ccccc2c2c1sc(NCC(C)C)[n+]2CC(C)C.[Cl-]`: in the assay on Trypanosoma brucei [1], the Min lytic concentration is 10 µM. In the assay with Mus musculus [2], the Max dose worked out at 200 mg/kg.
In the assay with Trypanosoma brucei [1], `Cc1c(O)c2ccccc2c2c1sc1[n+]2CCN1.[Cl-]` had a Min lytic concentration of 30 µM. The same molecule returned a Max dose with Mus musculus [2] of 200 mg/kg.
Turning to `Nc1nc(N)nc(Nc2ccc([As]3SCC(CO)S3)cc2)n1` (configuration not stated) [MELARSOPROL], in the assay on Trypanosoma brucei [1], the Min lytic concentration stood at 100 µM.
In the assay on Trypanosoma brucei [1], `Cl.Nc1nc2c(cc(O)c3ccccc32)s1` registered a Min lytic concentration above 500 µM. In the assay with Mus musculus [5], this molecule showed a Max dose of 100 mg/kg.
For the molecule `Cc1c(O)c2ccccc2c2c1sc(NCCc1ccccc1)[n+]2C.[Cl-]`, in the assay with Trypanosoma brucei [1], the Min lytic concentration is 10 µM. Moreover, the Max dose with Mus musculus [2] is 400 mg/kg.
On the same counts, the results for `CCCNc1sc2c(C)c(O)c3ccccc3c2[n+]1CCC.[Cl-]` are 30 µM and 400 mg/kg.
On the same counts, the results for `CCCCNc1sc2c(C)c(O)c3ccccc3c2[n+]1C.[Cl-]` are 10 µM and 200 mg/kg.
`CCCCCCNc1sc2c(C)c(O)c3ccccc3c2[n+]1CCCCCC.[Cl-]` returned a Min lytic concentration with Trypanosoma brucei [1] above 10 µM. In the assay on Mus musculus [2], this molecule came in with a Max dose of 200 mg/kg.
As for `Cc1c(O)c2ccccc2c2c1sc(NCCO)[n+]2C.[Cl-]`, the Min lytic concentration in the assay with Trypanosoma brucei [1] came out at 100 µM. The molecule further showed a Max dose in the assay on Mus musculus [2] of 100 mg/kg.
As for `Cc1c(O)c2ccccc2c2c1sc(Nc1ccccc1)[n+]2C.[Cl-]`, in the assay on Trypanosoma brucei [1], the Min lytic concentration was found to be 10 µM. In addition, the Max dose in the assay with Mus musculus [2] was 200 mg/kg.
On to `CCNc1sc2c(C)c(O)c3ccccc3c2[n+]1CC.[Cl-]`, for which, in the assay on Trypanosoma brucei [1], the Min lytic concentration was found to be 50 µM. This molecule showed a Max dose in the assay with Mus musculus [2] of 200 mg/kg. In addition, in the assay on Trypanosoma brucei [3], the Concentration worked out at 200 µM.
In the assay on Trypanosoma brucei [1], `Cc1c(O)c2ccccc2c2c1sc(Nc1ccccc1)[n+]2CCO.[Cl-]` came in with a Min lytic concentration above 5 µM. This molecule also came in with a Max dose in the assay on Mus musculus [2] of 400 mg/kg.
In turn, `COCCNc1sc2c(C)c(O)c3ccccc3c2[n+]1C.[Cl-]` yielded a Min lytic concentration in the assay on Trypanosoma brucei [1] of 50 µM. The molecule further came in with a Max dose in the assay on Mus musculus [2] of 50 mg/kg.
In turn, `COc1ccc(Nc2nc3c(s2)c(C)c(O)c2ccccc23)cc1.Cl` displayed a Min lytic concentration in the assay on Trypanosoma brucei [1] of 10 µM. The molecule also had a Max dose in the assay with Mus musculus [4] of 400 mg/kg.
`CNc1sc2c(C)c(O)c3ccccc3c2[n+]1C.[Cl-]` gave a Min lytic concentration in the assay on Trypanosoma brucei [1] of 100 µM. The Max dose in the assay with Mus musculus [2] came out at 50 mg/kg.
The like results for `CCCCCCCCNc1sc2c(C)c(O)c3ccccc3c2[n+]1C.[Cl-]` were, in that order, 10 µM and 200 mg/kg.
On the same counts, the results for `C=CCNc1sc2c(C)c(O)c3ccccc3c2[n+]1CC=C.[Cl-]` are 20 µM and 400 mg/kg.
On the same counts, the results for `Cc1c(O)c2ccccc2c2nc(Nc3ccccc3)sc12.Cl` are 20 µM and 200 mg/kg.
`CC(=O)c1cccc(Nc2sc3c(C)c(O)c4ccccc4c3[n+]2C)c1` registered a Max dose in the assay with Mus musculus [2] of 200 mg/kg. Further, the Min lytic concentration result in the assay with Trypanosoma brucei [6] is “inactive”.
`Cc1c(O)c2ccccc2c2nc(N)sc12.Cl` showed a Min lytic concentration in the assay with Trypanosoma brucei [1] of 100 µM. The molecule further gave a Max dose in the assay on Mus musculus [4] of 50 mg/kg.
